Test results taken from ChEMBL document CHEMBL1138852, “Arylpiperazinylalkylpyridazinones and analogues as potent and orally active antinociceptive agents: synthesis and studies on mechanism of action” (J Med Chem, 2006).
Several values for one entry are separate records, joined by “and”; a condition that tells them apart may be missing. Identical values can stand only once. Activity calls are given as the source filed them.

Columns and labels:
[1] = tested on: Mus musculus; experiment: Antagonist effect on compound A-induced antinociception in Swiss Albino mouse at 1 mg/kg, ip; type: functional; conditions: route intraperitoneal
Procedure, shortened: (§1)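 Mice given antagonist i.p. (yohimbine 3 mg/kg, BRL-44408 1 mg/kg, ARC-239 10 mg/kg) plus compound A 1 mg/kg s.c., or antagonist plus vehicle. Abdominal constriction test: 0.6% acetic acid (10 mL/kg) i.p., stretching movements counted for 10 min beginning 5 min after injection. Groups of 10-15 mice, compared with saline/CMC controls.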

[2] = tested on: Mus musculus; experiment: Antinociceptive activity in Swiss Albino mouse at 1 mg/kg, ip by abdominal constriction assay; type: functional, Abdomen; conditions: route intraperitoneal
Procedure, shortened: (§2)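 Acetic acid writhing in mice: 0.6% acetic acid at 10 mL/kg i.p., with stretching movements counted over 10 min starting 5 min after injection. Compound A 1 mg/kg s.c. or antagonists i.p. Drugs in 0.9% saline or dispersed in 1% carboxymethylcellulose. Groups of 10-15 mice, compared against saline/CMC controls.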

[3] = tested on: Mus musculus; experiment: Antinociceptive activity in Swiss Albino mouse at 20 mg/kg, po by hot plate assay measured as licking latency; type: functional; set-up: unit: s
Procedure, shortened: (§3)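 Oral dosing in saline or 1% CMC. Mice placed on a surface held at 52.5 ± 0.1 °C; paw-licking latency (s) timed before treatment and at intervals up to 60 min afterwards. Mice with pretest latency below 12 or above 18 s were excluded. Cutoff 45 s.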

[4] = tested on: Mus musculus; experiment: Antinociceptive activity in Swiss Albino mouse at 20 mg/kg, po by writhing test measured as number of writhes; type: functional
Procedure, shortened: (§4)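 Drugs dosed orally 30 min before test, in saline or 1% CMC suspension; yohimbine arm included. 0.6% acetic acid (10 mL/kg) injected i.p., and abdominal constrictions counted for 10 min from 5 min after injection. Values are means of at least two experiments, compared with CMC-treated mice.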

[5] = tested on: Mus musculus; experiment: Antinociceptive activity in Swiss Albino mouse at 20 mg/kg, po by writhing test measured as number of writhes in presence of yohimbine; type: functional; procedure, shortened: as §4
[6] = tested on: Cerebral cortex; experiment: Increase in noradrenaline release in Sprague-Dawley rat cortical membranes; type: functional
[7] = biological target: Norepinephrine transporter (Rattus norvegicus, UniProt Q9WTR4); experiment: Inhibition of [3H]noradrenaline uptake in Sprague-Dawley rat brain synaptosomes; type: functional, subcellular
Sequence of Norepinephrine transporter (Q9WTR4 whole entry): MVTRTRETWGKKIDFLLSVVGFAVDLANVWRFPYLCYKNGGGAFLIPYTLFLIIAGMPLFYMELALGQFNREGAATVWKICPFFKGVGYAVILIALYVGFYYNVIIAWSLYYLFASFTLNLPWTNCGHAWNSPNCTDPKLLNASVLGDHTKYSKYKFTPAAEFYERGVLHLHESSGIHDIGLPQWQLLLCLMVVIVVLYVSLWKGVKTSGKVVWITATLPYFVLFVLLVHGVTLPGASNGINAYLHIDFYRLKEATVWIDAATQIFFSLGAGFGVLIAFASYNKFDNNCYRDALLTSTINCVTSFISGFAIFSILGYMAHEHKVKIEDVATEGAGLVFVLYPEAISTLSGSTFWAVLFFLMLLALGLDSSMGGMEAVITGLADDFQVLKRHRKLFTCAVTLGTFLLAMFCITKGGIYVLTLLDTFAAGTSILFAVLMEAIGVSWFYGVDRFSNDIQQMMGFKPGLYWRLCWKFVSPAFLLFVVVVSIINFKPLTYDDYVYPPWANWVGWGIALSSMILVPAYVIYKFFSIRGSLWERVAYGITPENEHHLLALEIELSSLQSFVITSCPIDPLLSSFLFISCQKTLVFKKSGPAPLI
Procedure, shortened: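 Rat frontal cortex synaptosomes prepared on a sucrose gradient and resuspended in Krebs-type buffer, pH 7.4, with 0.01 mM pargyline. Preincubated 5 min at 37 °C with or without drug, then [3H]-NE added for 6 min. Samples filtered and counted. Active uptake taken as accumulation at 37 °C minus accumulation at 0 °C.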

[8] = biological target: T1, Alpha-2A adrenergic receptor (Rattus norvegicus, UniProt P22909); experiment: Binding affinity to adrenergic alpha-2A receptor in Sprague-Dawley rat cortical membranes
T1 sequence (P22909 whole entry): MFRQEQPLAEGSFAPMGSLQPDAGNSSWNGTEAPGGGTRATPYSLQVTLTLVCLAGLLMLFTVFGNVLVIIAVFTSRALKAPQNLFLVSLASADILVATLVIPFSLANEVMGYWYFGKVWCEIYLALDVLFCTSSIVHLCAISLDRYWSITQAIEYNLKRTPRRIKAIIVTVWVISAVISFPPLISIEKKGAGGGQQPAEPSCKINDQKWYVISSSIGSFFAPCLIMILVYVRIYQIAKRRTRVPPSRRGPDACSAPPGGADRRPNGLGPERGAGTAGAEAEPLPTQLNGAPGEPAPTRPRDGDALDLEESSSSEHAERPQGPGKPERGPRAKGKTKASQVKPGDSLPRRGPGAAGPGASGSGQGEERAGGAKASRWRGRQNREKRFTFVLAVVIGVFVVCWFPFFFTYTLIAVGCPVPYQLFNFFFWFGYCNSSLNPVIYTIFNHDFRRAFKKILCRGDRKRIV

[9] = organism: Mus musculus; experiment: Impairment in mouse rotarod test; type: functional, organism-based
[10] = tested on: Mus musculus; experiment: Antinociceptive activity in Swiss Albino mouse at 1 mg/kg, sc by abdominal constriction assay; type: functional, Abdomen; conditions: route subcutaneous; procedure, shortened: as §2
[11] = tested on: Mus musculus; experiment: Antinociceptive activity in Swiss Albino mouse at 30 mg/kg, po by hot plate assay measured as licking latency; type: functional; procedure, shortened: as §3
[12] = tested on: Mus musculus; experiment: Antinociceptive activity in Swiss Albino mouse at 30 mg/kg, po by writhing test measured as number of writhes; type: functional; procedure, shortened: as §4
[13] = tested on: Mus musculus; experiment: Antinociceptive activity in Swiss Albino mouse at 10 mg/kg, po by writhing test measured as number of writhes; type: functional; procedure, shortened: as §4
[14] = tested on: Mus musculus; experiment: Antinociceptive activity in Swiss Albino mouse at 5 mg/kg, po by writhing test measured as number of writhes; type: functional; procedure, shortened: as §4
[15] = tested on: Mus musculus; experiment: Antagonist effect on compound A-induced antinociception in Swiss Albino mouse at 10 mg/kg, ip; type: functional; conditions: route intraperitoneal; procedure, shortened: as §1
[16] = tested on: Mus musculus; experiment: Antinociceptive activity in Swiss Albino mouse at 3 mg/kg, po by hot plate assay measured as licking latency; type: functional; procedure, shortened: as §3
[17] = tested on: Mus musculus; experiment: Antinociceptive activity in Swiss Albino mouse at 3 mg/kg, ip by abdominal constriction assay; type: functional, Abdomen; conditions: route intraperitoneal; procedure, shortened: as §2
[18] = tested on: Mus musculus; experiment: Antagonist effect on compound A-induced antinociception in Swiss Albino mouse at 3 mg/kg, ip; type: functional; conditions: route intraperitoneal; procedure, shortened: as §1
[19] = tested on: Mus musculus; experiment: Antinociceptive activity in Swiss Albino mouse at 3 mg/kg, po by writhing test measured as number of writhes in presence of yohimbine; type: functional

CC1c2ccccc2CN1CC1=NCCN1 (centres undefined)
Activity [1]: 33.4 | Activity [2]: 32.9

Cc1noc2c(-c3ccccc3N)nn(CCCN3CCN(c4cccc(Cl)c4)CC3)c(=O)c12
Activity [3]: 16.5 | Activity [4]: 28

Cc1noc2c(-c3ccccc3[N+](=O)[O-])nn(CCCN3CCN(c4cccc(Cl)c4)CC3)c(=O)c12
Activity [4]: 31.7

O=c1c2ccccc2cnn1CCCN1CCN(c2cccc(Cl)c2)CC1
Activity ([3]; 20 mg/kg): 28 and 83% | Activity [4]: 8.2 | Activity [5]: 31.8

Cc1nn(CCCN2CCN(c3cccc(Cl)c3)CC2)c(=O)c2nn(-c3ccccc3)c(C)c12
Activity [4]: 10.3

O=C1c2ccccc2C(=O)N1CCCN1CCN(c2ccc(F)cc2)CC1
Activity [3]: 36.5 | Activity [4]: 19.4

Cc1noc2cnn(CCCN3CCN(c4cccc(Cl)c4)CC3)c(=O)c12
Activity [3]: 27.7 | Activity [4]: 11.9 | Activity [5]: 27.4

Cc1cc(C)c2c(-c3ccccc3)nn(CCCN3CCN(c4cccc(Cl)c4)CC3)c(=O)c2n1
Activity [4]: 18

O=c1c2ccccc2cnn1CCCN1CCN(c2ccc(Cl)cc2)CC1
Activity [4]: 23.9

CCOC(=O)CCn1nc(-c2ccccc2)c2onc(C)c2c1=O
Activity [3]: 17.4 | Activity [4]: 32.7

Cc1onc2c(=O)n(CCCN3CCN(c4cccc(Cl)c4)CC3)nc(-c3cccs3)c12
Activity [4]: 16.2

Cc1noc2c(-c3ccccc3)nn(CCC(=O)N3CCN(c4ccc(Cl)cc4)CC3)c(=O)c12
Activity [3]: 17.2 | Activity [4]: 23.5 | Activity [5]: 45.4

Cc1noc2c(-c3ccccc3)nn(CC(C)CN3CCN(c4cccc(Cl)c4)CC3)c(=O)c12 (centres undefined)
Activity [4]: 35.5

O=C1c2ccccc2C(=O)N1CCN1CCN(c2ccc(F)cc2)CC1
Activity [4]: 22.6 | Activity [5]: 37.9

Cc1noc2c(-c3ccccc3)nn(CCC(=O)N3CCN(c4cccc(Cl)c4)CC3)c(=O)c12
Activity [4]: 22.1 | Activity [5]: 41.3

Cc1noc2c(-c3ccccc3)nnc(SCCCN3CCN(c4ccc(F)cc4)CC3)c12
Activity [4]: 28.6

Cc1noc2c(-c3ccccc3)nn(CCCN3CCN(c4cccc(Cl)c4)CC3)c(=O)c12
Activity [6]: Dose-dependent effect | IC50 [7]: 0.13 µM | Ki [8]: > 1 µM | Activity [9]: inactive | Activity [10]: 11.6

Cc1noc2c(-c3ccccc3)nn(CCCN3CCN(c4ccc(F)cc4)CC3)c(=O)c12
Activity [11]: 17.6 | Activity [12]: 39.2

N#Cc1cccc(N2CCN(CCCn3ncc4ccccc4c3=O)CC2)c1
Activity [13]: 17.2

Cc1noc2cnn(CCCCN3CCN(c4cccc(Cl)c4)CC3)c(=O)c12
Activity [14]: 27.2

Cc1noc2c(-c3ccccc3)nn(CCCCN3CCN(c4cccc(Cl)c4)CC3)c(=O)c12
Activity [4]: 30.6

COc1ccccc1N1CCN(CCN2C(=O)c3ccccc3C(C)(C)C2=O)CC1
Activity [15]: 9.6

CC(CN1CCN(c2cccc(Cl)c2)CC1)Cn1ncc2ccccc2c1=O (centres undefined)
Activity [4]: 36.7

COC(=O)[C@@H]1[C@H]2C[C@H]3c4[nH]c5ccccc5c4CCN3C[C@@H]2CC[C@@H]1O [YOHIMBINE]
Activity [16]: 15.8 | Activity [17]: 28.5 | Activity [18]: 27.8 | Activity [19]: 35.9

Cc1noc2c(-c3ccccc3)nn(CCN3CCN(c4cccc(Cl)c4)CC3)c(=O)c12
Activity [3]: 15.4 | Activity [4]: 23.6 | Activity [5]: 37.2

Cc1noc2c(-c3ccccc3)nn(CCCN3CCN(c4ccc(Cl)cc4)CC3)c(=O)c12
Activity [4]: 27.1

O=c1c2ccccc2cnn1CCCCN1CCN(c2cccc(Cl)c2)CC1
Activity [4]: 28.5

Cc1noc2c(-c3ccc([N+](=O)[O-])cc3)nn(CCCN3CCN(c4cccc(Cl)c4)CC3)c(=O)c12
Activity [4]: 26.8

Cc1noc2c(-c3ccccc3)nn(CCCN3CCN(c4ccccn4)CC3)c(=O)c12
Activity [11]: 15.1 | Activity [12]: 30.2

O=C1c2ccccc2C(=O)N1CCCN1CCN(c2cccc(Cl)c2)CC1
Activity [3]: 16.2 | Activity [4]: 34.9
